# Assay results as given in article PMC12709667 (Journal of Clinical Pharmacology, 2025).
# Values joined by “and” are separate entries in the source; they are usually repeats but may differ in a detail not shown here. Equal values may be shown once.
# What was measured:
# [1] = First-in-human study Part 3, 100-mg SDD tablet food effect; format: in vivo; details: plasma, oral, 200 mg; for AUC: AUC0‐last; for AUC / Cmax: single 200 mg dose of 100‐mg SDD tablets; for half-life: t1/2, single 200 mg dose of 100‐mg SDD tablets
# CYP2C9 = CYP2C9 (Homo sapiens, UniProt P11712); test: Cytochrome P450 inhibition; format: in vitro ADME
# Chain of CYP2C9 (P11712 whole entry): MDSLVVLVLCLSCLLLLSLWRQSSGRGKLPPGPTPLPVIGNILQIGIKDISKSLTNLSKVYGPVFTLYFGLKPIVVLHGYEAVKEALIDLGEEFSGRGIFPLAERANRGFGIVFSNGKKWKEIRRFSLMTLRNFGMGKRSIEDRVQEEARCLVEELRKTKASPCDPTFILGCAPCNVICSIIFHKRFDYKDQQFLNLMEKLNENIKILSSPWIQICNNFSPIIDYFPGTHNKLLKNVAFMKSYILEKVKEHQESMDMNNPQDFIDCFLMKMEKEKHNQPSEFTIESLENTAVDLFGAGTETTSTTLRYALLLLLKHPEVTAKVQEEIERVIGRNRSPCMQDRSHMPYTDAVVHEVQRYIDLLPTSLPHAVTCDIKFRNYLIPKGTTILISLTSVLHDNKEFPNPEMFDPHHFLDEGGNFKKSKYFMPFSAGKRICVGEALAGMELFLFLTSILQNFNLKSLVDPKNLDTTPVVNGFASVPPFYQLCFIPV
# [2] = First-in-human study, multiple ascending dose; format: in vivo; details: for half-life: human, plasma, oral
# [3] = Clinical safety in phase 1 studies; format: in vivo, human
# Procedure, shortened: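 Healthy adult subjects in phase 1 studies received oral single doses, or once-daily doses for up to 14 days, with placebo controls in some parts. They were housed in the clinical pharmacology unit from at least the day before dosing until ≥24 h after the last dose. Treatment-emergent adverse events were recorded and graded for intensity.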
# OATP1B3 = biological target: T1, OATP1B3 (Homo sapiens, UniProt Q9NPD5); test: Transporter substrate assessment; format: in vitro ADME
# T1 sequence (Q9NPD5 1-702): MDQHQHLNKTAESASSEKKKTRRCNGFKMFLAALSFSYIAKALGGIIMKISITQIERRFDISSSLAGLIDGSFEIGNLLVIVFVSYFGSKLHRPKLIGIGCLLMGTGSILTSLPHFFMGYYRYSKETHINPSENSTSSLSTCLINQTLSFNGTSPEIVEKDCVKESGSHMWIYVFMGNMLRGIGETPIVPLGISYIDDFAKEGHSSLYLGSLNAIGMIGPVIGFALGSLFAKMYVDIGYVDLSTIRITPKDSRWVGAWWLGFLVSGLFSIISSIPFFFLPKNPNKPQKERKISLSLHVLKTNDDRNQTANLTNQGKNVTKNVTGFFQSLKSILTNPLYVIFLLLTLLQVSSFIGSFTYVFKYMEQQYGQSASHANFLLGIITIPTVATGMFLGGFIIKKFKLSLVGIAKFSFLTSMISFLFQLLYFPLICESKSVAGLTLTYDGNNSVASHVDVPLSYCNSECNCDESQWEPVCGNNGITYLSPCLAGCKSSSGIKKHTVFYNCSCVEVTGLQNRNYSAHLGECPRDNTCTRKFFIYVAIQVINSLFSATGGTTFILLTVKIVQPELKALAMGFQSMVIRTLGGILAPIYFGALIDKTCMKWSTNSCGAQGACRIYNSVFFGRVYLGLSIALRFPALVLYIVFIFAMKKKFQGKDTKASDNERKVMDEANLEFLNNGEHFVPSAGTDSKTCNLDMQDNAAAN
# MDR1/P-gp = MDR1/P-gp (Homo sapiens, UniProt P08183); test: Transporter substrate assessment; format: in vitro ADME
# Chain of MDR1/P-gp (P08183 whole entry): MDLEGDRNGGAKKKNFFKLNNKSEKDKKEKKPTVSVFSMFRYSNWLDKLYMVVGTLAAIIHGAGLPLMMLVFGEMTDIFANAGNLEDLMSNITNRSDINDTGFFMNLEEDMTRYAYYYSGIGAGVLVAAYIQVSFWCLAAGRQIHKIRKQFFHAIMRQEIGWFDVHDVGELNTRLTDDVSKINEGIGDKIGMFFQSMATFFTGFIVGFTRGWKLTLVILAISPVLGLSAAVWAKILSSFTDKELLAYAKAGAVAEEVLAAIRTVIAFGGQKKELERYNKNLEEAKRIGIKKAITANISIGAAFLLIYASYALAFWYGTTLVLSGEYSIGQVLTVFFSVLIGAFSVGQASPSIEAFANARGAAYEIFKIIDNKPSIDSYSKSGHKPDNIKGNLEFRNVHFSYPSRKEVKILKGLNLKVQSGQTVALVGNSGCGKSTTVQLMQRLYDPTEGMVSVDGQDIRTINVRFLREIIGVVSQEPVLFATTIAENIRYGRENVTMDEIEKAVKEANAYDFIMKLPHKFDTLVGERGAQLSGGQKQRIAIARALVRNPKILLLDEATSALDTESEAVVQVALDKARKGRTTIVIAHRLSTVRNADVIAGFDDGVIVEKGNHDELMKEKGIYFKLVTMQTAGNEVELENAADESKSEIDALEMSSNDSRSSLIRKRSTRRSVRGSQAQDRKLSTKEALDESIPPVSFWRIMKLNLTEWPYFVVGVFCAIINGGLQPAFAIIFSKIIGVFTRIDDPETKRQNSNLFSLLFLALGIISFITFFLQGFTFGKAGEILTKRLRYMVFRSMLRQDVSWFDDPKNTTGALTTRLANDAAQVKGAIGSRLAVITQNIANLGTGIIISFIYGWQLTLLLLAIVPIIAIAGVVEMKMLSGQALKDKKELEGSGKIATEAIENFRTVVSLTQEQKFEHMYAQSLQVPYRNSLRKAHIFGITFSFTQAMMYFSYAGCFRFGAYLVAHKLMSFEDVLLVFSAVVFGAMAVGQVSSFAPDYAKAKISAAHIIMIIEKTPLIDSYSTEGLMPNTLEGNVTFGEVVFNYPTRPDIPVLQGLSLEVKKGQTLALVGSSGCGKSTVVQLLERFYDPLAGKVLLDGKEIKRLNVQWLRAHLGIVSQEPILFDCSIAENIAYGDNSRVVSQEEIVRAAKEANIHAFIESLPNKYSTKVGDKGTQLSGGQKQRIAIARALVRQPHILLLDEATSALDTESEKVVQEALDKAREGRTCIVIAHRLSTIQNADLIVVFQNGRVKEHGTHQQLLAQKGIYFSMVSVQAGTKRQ
# Human [14C] ADME study = format: in vivo
# [4] = [14C] metabolism and excretion study in cynomolgus monkeys; format: in vivo, cynomolgus monkey; details: for whole blood‐to‐plasma ratio of total radioactivity: based on AUC0‐last; for recovery of radioactivity: by 168 h postdose
# Procedure, shortened: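 Male and female cynomolgus monkeys received one oral-gavage dose of 80 mg/kg (2 MBq/kg) [14C]-labelled test compound. Blood, urine and faeces were collected at set times up to 168 h for total radioactivity. Metabolites were profiled by high-resolution LC-MS with online fraction collection and offline counting. The blood:plasma ratio was based on AUC0-last.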
# CYP2C8 = biological target: T2, CYP2C8 (Homo sapiens, UniProt P10632); test: Cytochrome P450 inhibition; format: in vitro ADME
# T2 sequence (P10632 1-490): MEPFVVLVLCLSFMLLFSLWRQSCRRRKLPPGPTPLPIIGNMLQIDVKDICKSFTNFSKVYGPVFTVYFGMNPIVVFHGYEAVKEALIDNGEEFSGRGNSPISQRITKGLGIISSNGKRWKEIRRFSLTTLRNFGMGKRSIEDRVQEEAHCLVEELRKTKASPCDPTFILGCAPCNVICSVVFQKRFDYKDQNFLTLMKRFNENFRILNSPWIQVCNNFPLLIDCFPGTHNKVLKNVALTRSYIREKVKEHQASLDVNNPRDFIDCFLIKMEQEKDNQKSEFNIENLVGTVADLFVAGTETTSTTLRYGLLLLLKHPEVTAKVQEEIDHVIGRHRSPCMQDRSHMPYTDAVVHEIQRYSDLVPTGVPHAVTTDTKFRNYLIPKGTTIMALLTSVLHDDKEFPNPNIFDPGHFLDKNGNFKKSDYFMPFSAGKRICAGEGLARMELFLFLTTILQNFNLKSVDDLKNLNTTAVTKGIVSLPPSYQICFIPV
# liver fat = details: patients with presumed MASH; cited from earlier work
# [5] = In vitro blood/plasma partitioning; format: in vitro ADME; details: monkey, whole blood
# Procedure, shortened: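 Test compound was added to rat, monkey or human whole blood and incubated, then centrifuged to obtain plasma. The plasma concentration was measured by LC-MS. It was compared with the concentration in directly spiked plasma of the same species.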
# CYP2C19 = CYP2C19 (Homo sapiens, UniProt P33261); test: Cytochrome P450 inhibition; format: in vitro ADME
# Chain of CYP2C19 (P33261 whole entry): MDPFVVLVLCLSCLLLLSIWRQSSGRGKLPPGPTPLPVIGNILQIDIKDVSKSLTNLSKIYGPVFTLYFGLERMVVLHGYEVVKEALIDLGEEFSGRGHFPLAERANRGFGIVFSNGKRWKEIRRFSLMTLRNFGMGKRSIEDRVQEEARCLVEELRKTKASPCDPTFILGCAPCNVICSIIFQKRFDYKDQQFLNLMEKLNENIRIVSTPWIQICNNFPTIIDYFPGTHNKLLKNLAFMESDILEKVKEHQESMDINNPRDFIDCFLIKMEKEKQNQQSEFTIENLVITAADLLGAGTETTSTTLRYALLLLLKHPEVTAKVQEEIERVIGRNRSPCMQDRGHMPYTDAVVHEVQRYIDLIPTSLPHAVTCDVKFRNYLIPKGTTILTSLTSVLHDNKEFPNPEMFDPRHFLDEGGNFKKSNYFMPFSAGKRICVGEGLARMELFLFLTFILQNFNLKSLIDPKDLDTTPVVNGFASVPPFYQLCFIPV
# 28-day toxicology study = format: in vivo, monkey; details: monkeys
# [6] = repeated once‐daily dosing for up to 14 days
# [7] = single‐dose studies, healthy subjects
smiles,measurement,setting,value
O=c1[nH]c(=O)c(Cc2cccc(C(F)(F)F)c2)c([C@H]2CC[C@H](c3ccccc3)CC2)[nH]1 [miricorilant],AUC,"[1]; Fasted, geometric mean (%CV)",1620 ng·h/mL
same,AUC,"[1]; Fed, geometric mean (%CV)",3560 ng·h/mL
same,Cmax,"[1]; Fasted, geometric mean (%CV)",105 ng/mL
same,Cmax,"[1]; Fed, N = 6, geometric mean (%CV)",184 ng/mL
same,half-life,"[1]; Fasted, geometric mean (%CV)",21.1 h
same,half-life,"[1]; Fed, geometric mean (%CV)",19.6 h
same,IC50,CYP2C9,7.7 µM
same,time dependence of CYP2C9 inhibition,CYP2C9,not time dependent
same,average increase in Cmax and AUC0‐last per doubling of the dose,"[2]; 150, 450, 900 mg once daily, day 1",1.92 fold
same,half-life,[2],~20 h
same,half-life,[2]; 150 mg,21.6 h
same,half-life,[2]; 450 mg,21.2 h
same,half-life,[2]; 900 mg,19.4 h
same,accumulation ratio for Cmax,[2]; repeated daily dosing (Discussion/Conclusions),≈ 1.5 fold
same,overall safety and tolerability,[3]; phase 1 studies,safe and well‐tolerated
same,intensity of TEAEs,[3]; [6],mild or moderate
same,most commonly reported TEAE,[3]; [6],headache
same,deaths or serious adverse events,[3]; repeated‐dose studies,no deaths or treatment‐emergent serious adverse events
same,discontinuation due to TEAEs,[3]; [7],No subjects
same,intensity of TEAEs,[3]; [7],mild or moderate
same,most commonly reported TEAE,[3]; [7],headache
same,Substrate of OATP1B3,OATP1B3,not a substrate
same,Substrate of MDR1/P-gp,MDR1/P-gp,not a substrate
same,administered radioactivity recovered in excreta,"Human [14C] ADME study; 240‐h sampling period, mean ± SD",93.68 ± 1.63%
same,administered dose recovered in urine,"Human [14C] ADME study; human, 150 mg oral solution",4.56%
same,total radioactivity recovered in feces,"Human [14C] ADME study; human, 150 mg oral solution",89.12% and 89.12 ± 1.16%
same,Cmax,"Human [14C] ADME study; male, human, plasma, po, 150 mg",343 ng/mL
same,administered radioactivity eliminated,Human [14C] ADME study; within the first 48 h post dose,19.28 ± 9.01%
same,elimination in urine,[4]; female monkeys,0.74 ± 0.11%
same,fecal elimination,[4]; female monkeys,78.51 ± 8.77%
same,time at which plasma radioactivity was below the limit of detection,[4]; female monkeys,96 h
same,whole blood‐to‐plasma ratio of total radioactivity,[4]; female monkeys,0.66
same,recovery of radioactivity,[4]; female monkeys,88.08 ± 4.03%
same,elimination in urine,[4]; male monkeys,0.96 ± 0.08%
same,fecal elimination,[4]; male monkeys,72.2 ± 11.20%
same,time at which plasma radioactivity was below the limit of detection,[4]; male monkeys,144 h
same,whole blood‐to‐plasma ratio of total radioactivity,[4]; male monkeys,0.75
same,recovery of radioactivity,[4]; male monkeys,80.88 ± 11.60%
same,IC50,CYP2C8,7.5 µM
same,time dependence of CYP2C8 inhibition,CYP2C8,not time dependent
same,effect on liver fat,liver fat,rapid and substantial reduction of liver fat
same,blood plasma ratio,[5],0.83
same,inhibition of CYP2C19,CYP2C19,No inhibition
same,adverse effects in 28‐day toxicology study,28-day toxicology study,No adverse effects
